Experimental data from different studies.
Protocols differ between the studies behind these lines.
Target: Serine/threonine-protein kinase PAK 2 (PAK2, Homo sapiens, UniProt Q13177)

CO[C@@H]1[C@H](N(C)C(=O)c2ccccc2)C[C@H]2O[C@]1(C)n1c3ccccc3c3c4c(c5c6ccccc6n2c5c31)C(=O)NC4 — inhibition (enzyme activity; inhibitor; 1 µM): 28%
C[C@H]1CC[C@H](n2c3cnccc3c3cnc(Nc4ccc5c(n4)CCN(C(=O)CO)C5)nc32)CC1 — remaining signal (cell-free assay; 1 µM): 76%
N#Cc1ccc(NC(=O)Nc2ccccc2)cc1 — remaining binding (cell-free assay; competition with immobilised ligand; 25 µM): 82%
CN1CCN(C(=O)c2ccc(NC(=O)Nc3ccc(N(C)c4ccnc(Nc5ccc(CS(C)(=O)=O)cc5)n4)cc3)cc2)CC1 — remaining binding (binding; 1 µM): 50%
C=CC(=O)N1CCC([C@@H]2CCNc3c(C(N)=O)c(-c4ccc(Oc5ccccc5)cc4)nn32)CC1 — inhibition (enzyme activity; inhibitor; 1 µM): 23%
CCCCC(=O)Nc1ccc(-c2ccc3ncn(CCC)c(=O)c3c2)cn1 — remaining binding (binding; competition with immobilised ligand; 0.5 µM): 91%
C1=C/COCc2cc(ccc2OCCN2CCCC2)Nc2nccc(n2)-c2cccc(c2)COC/1 — remaining binding (binding; 0.1 µM): 94%
COc1ccc2oc(-c3ccc4nc(N)oc4c3)c/c(=N\c3ccccc3NC(=O)CCN)c2c1 — remaining binding (binding; 1 µM): 98%
Cc1cc(O)c(-c2ccc([C@@H](C)CN(C)C)cc2)c2c1[nH]c(=O)c1sccc12 — inhibition (cell-free assay; inhibitor; 0.1 µM; lysate): -5.59%
C#Cc1cnc(Nc2ccnc(CO)c2)nc1Nc1ccccc1S(C)(=O)=NC#N (stereo not shown) — remaining signal (cell-free assay; 1 µM): 48%
